SENP6 block: inhibitors of human SENP6 protease. Q9GZR1. Recombinant SENP6 catalytic domain, aminoluciferin luminescence. inhibition, % at 10 µM. 330,000 tested, 1.8% active. AID 2599;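 active = inhibition above about 50% at the single tested dose, limit read from the data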
SENP7 inh: inhibitors of human SENP7 protease; Q9BQF6; inhibition, % at 5 µM; recombinant SENP7, Z-RLRGG-aminoluciferin luminescence, 40 min; 330,000 tested, 1.5% active;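 active = inhibition above about 50% at the single test dose, limit read from the data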
Target sequence (Q9BQF6 706-1050 limits assumed): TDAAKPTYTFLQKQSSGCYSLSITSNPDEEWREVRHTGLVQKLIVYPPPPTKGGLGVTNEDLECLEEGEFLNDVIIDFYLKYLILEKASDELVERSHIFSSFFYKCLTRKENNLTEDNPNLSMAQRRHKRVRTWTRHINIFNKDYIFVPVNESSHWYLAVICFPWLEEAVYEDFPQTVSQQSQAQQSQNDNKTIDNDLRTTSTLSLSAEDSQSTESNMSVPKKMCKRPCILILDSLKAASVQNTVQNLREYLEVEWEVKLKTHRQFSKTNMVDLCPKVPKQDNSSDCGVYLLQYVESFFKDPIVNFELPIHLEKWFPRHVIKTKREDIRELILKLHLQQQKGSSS
SENP8 block-1: blocks the human protease SENP8; AID 2540; 330,000 tested, 1.2% active; inhibition, % at 10 µM; purified SENP8, Z-RLRGG-aminoluciferin cleavage, luminescence; Q96LD8; in the data active = inhibition above about 50%
Platelet DG rel: modulates dense granule release in human platelets | inhibition, %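 (compounds screened at 7.5 µM in platelet-rich plasma)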 | human platelet-rich plasma, SFLLRN dense granule ATP release, luminescence | AID 1663 | 300,000 tested, 0.22% active;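 active = mean replicate score, as percent of positive control, at or above 50; inconclusive = mean below 50 but at least one replicate at or above 50; inactive = mean and every replicate below 50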
SENP8 block-2: blocks human SENP8 cleavage of Nedd8 substrate | Q96LD8 | recombinant SENP8, Nedd8 substrate fluorescence | inhibition, % at 20 µM | 360,000 tested, 0.64% active; in the data active = inhibition mostly above about 40%, no sharp cut-off; inactive = mostly below about 27%
SENP1 inh: SENP1 (human) catalytic domain inhibition; inhibition, % at 10 µM; Q9P0U3; recombinant SENP1 catalytic domain, CyPet-SUMO1-YPet FRET cleavage; 360,000 tested, 0.21% active;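 active = inhibition at least 30% at 10 µM, raw YFP signal under a set limit, fluorescence ratio 0.5 to 1.5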
Target sequence (Q9P0U3 419-644 limits assumed): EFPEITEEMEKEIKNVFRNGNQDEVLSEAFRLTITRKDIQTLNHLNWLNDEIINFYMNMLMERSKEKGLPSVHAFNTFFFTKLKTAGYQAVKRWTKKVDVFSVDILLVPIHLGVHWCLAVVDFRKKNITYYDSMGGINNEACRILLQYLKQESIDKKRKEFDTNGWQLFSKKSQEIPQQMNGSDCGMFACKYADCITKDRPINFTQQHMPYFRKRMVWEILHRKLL
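Assay system: hSENP1 catalytic domain, recombinant. Amount: SENP1 enzyme, 20 pM final. Schedule: 50 min reaction, RT, dark. Technique: FRET, CFP and YFP emission. Control set: no-enzyme wells low, DMSO-plus-enzyme wells high control.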
Hits are given with their value; n = inactive; u = inconclusive; x = not tested or not shown. Sampled rows, rich in hits. Any-hit rate of the full collection: about 2.6%.

SMILES	SENP6 block	SENP7 inh	SENP8 block-1	Platelet DG rel	SENP8 block-2	SENP1 inh
COc1ccc(CNS(=O)(=O)CCNC(=O)c2cccc(OC)c2)cc1	n	n	n	n	n	n
Cc1ccc(NC(=O)c2cc3ccccc3o2)cc1S(=O)(=O)N(C)C	x	x	x	x	n	n
CCc1ccc(S(=O)(=O)/N=C2\C=CC(=O)c3ccccc32)cc1	n	n	n	n	x	x
CCc1nnc(NC(=O)CSc2nnc(-c3ccco3)n2CCOC)s1	n	n	n	n	n	n
O=C1NC(=Nc2ccccc2)S/C1=C\c1cccs1	69	n	59	n	n	n
O=C1CCC(C(=O)N2CCCC(C(=O)c3ccc4c5c(cccc35)CC4)C2)=NN1 (stereo not drawn)	n	n	n	n	n	n
O=C1c2ccccc2-c2onc3ccc(NCc4ccco4)c1c23	64	n	n	n	100	n
CN(CC1COc2ccccc2O1)C(=O)CSc1ncnc2sccc12 (stereo not drawn)	n	n	n	x	n	n
COC(=O)/C=c1/sc2nc3ccccc3n2c1=O	n	n	n	n	n	n
COc1cc(/C=C2\CC(C(C)(C)C)C/C(=C\c3cc(OC)c(OC)c(OC)c3)C2=O)cc(OC)c1OC (stereo not drawn)	n	n	n	n	n	37
CCOc1ccc(-c2ccc(SCC(=O)Nc3nnc(CC)s3)nn2)cc1	n	n	n	x	n	n
O=C(NCCNc1ccc2ccccc2c1)c1cccn2c(=O)c3sccc3nc12	56	n	n	n	x	x
Cc1ccc(NC(=O)C2(C)CCN2C(=O)Cc2ccc(C(C)(C)C)cc2)cc1C (stereo not drawn)	x	x	x	x	n	n
CC(=O)Oc1ccc(/C=C(\NC(=O)c2cccc(Br)c2)C(=O)Nc2ccc(C(=O)O)cc2)cc1	n	n	n	n	n	n
O=C(Nc1ccc2oc(-c3ccccc3F)nc2c1)c1ncn[nH]1	82	81	51	n	n	n
Cc1cccc(-c2nc3cc(NC(=O)C4CCCO4)ccc3o2)c1 (stereo not drawn)	x	x	x	59	n	n
O=C1C(=Cc2cccc(O)c2O)SC(=S)N1CCCN1CCOCC1	x	x	x	x	n	n
COc1ccc(C(=O)Nc2ccccc2C(=O)N/N=C/c2ccncc2)cc1OC	n	n	n	63.9	n	n
c1csc(-c2nc3ccccc3s2)c1	86	80	78	n	n	n
O=c1[nH]c2ccc(NC(=S)Nc3ccccc3Cl)cc2[nH]1	n	n	n	53.9	n	n
CNc1nc(Nc2ccc(Br)cc2)nc(N)c1[N+](=O)[O-]	n	88	n	n	n	n
COC(=O)/C=c1/s/c(=C(/C#N)C(=O)N2CCOCC2)n(-c2ccccc2)c1=O	n	n	n	n	n	n
O=C1/C(=C/C=C/c2ccco2)SC(=S)N1c1ccc(O)cc1	n	n	n	n	46.4	n
CCCc1ccc(-c2ccc(/C=C/C(=O)O)cc2)nc1	x	x	x	n	n	n
CCN1C(=O)/C(=C\N2CCCCCC2)SC1=S	n	n	n	n	46	n
SMILES	SENP6 block	SENP7 inh	SENP8 block-1	Platelet DG rel	SENP8 block-2	SENP1 inh
CCC(C)(C)C1CCc2[nH]nc(C(=O)N/N=C(\C)c3ccco3)c2C1 (stereo not drawn)	58.0	n	n	n	n	n
Cc1[nH]n(-c2nc(-c3ccc(Cl)cc3)cs2)c(=O)c1N=Nc1ccc(O)cc1	n	n	n	n	41.1	n
COc1ccc(/C=N/n2c(SC)nnc(C(C)(C)C)c2=O)cc1OC	n	n	n	n	n	n
COc1ccc(-c2nnc(-c3cc(OC)c(OC)c(OC)c3)o2)cc1OC	n	n	n	66.2	n	n
O=C(O)c1cccc(N2C(=O)/C(=C/c3ccc([N+](=O)[O-])cc3)C=C2c2ccccc2)c1	n	n	n	n	n	32.1
O=C(O)c1ccc(N=Nc2c(O)[nH]c3ccccc23)cc1	99	100	97	133	n	n
Cc1[nH]n(-c2ccccc2)c(=O)c1N=Nc1nccs1	n	n	n	n	56.0	n
NC1=C(Br)C(=O)c2ncccc2C1=O	x	x	x	x	96.5	n
COc1cccc(C(N)=O)c1	n	n	n	n	n	n
Cc1ccc(-c2c(C#N)c(N)n(-c3ccc(C)cc3)c(=O)c2C#N)cc1	n	n	n	u	n	n
Cc1cc(/N=C/N(C)C)on1	n	n	n	n	n	n
CC(C)(C)OC(=O)N[C@@H](COCc1ccccc1)C(=O)N[C@@H](CO)[C@H](O)[C@@H]1C[C@@H]1C(=O)NC1CCCCC1	n	n	n	n	n	n
Cc1ccsc1C(=O)OCC(=O)Nc1nnc(-c2ccccc2)o1	n	n	n	n	n	n
Cc1cn([C@H]2C[C@H](O)[C@@H](CCC(=O)NCc3ccc(N(C)C)cc3)O2)c(=O)[nH]c1=O	x	x	x	x	n	n
O=C(O)c1ccc2c(c1)C(=O)/C(=C\c1ccco1)C2=O	n	n	n	n	n	31
O=C(CN1C(=O)c2ccccc2C1=O)NC1CCS(=O)(=O)C1 (stereo not drawn)	x	x	x	x	n	n
CCOC(=O)C1=CC[C@H]2c3c(c4ccccc4n3C)C[C@H]1N2C	n	n	n	x	n	n
Cn1c(=NC(=O)c2ccccc2[N+](=O)[O-])sc2cc(S(C)(=O)=O)ccc21	n	57	n	n	n	n
Cc1nnc(N2CCC(C(=O)N3CCCCC3)CC2)c2nn(-c3ccc(Cl)cc3)c(C)c12	n	n	n	n	n	n
CCC(=O)Nc1nnc(-c2ccccn2)o1	n	n	n	n	n	n
CCc1nc2c(OCC(=O)c3ccc(F)cc3)cccn2c1N(C)C(=O)c1ccccc1F	x	x	x	x	n	n
Cc1[nH]n(-c2ccccc2)c(=O)c1N=Nc1ccccc1O	n	n	n	n	40.2	n
CCOC(=O)/C(C#N)=C/c1cc2ccccc2nc1Cl	n	n	n	n	n	n
N#CCOc1ccccc1/C=C/c1nc2ccccc2c(=O)[nH]1	n	n	n	n	n	n
Cc1cccc2sc(NNC(=O)c3cc(=O)c4ccccc4o3)nc12	98	89	96	n	n	n
C[C@H](O)[C@@H]1CN2CCc3c([nH]c4ccccc34)[C@@H]2C[C@@H]1N(C)C(=S)NCCc1ccccc1	x	x	x	x	n	n
O=C(O)c1cccc(NC(=S)NC(=O)c2ccc3ccccc3c2)c1	93	71	87	n	n	n
FC(F)(F)c1nc(NCc2ccccc2)c2nnn(Cc3ccccc3)c2n1	n	n	n	n	n	n
CC(=O)c1ccc(-c2nc3c4ccccc4ccn3c2C(C)=O)o1	n	n	n	51	n	n
O=C1/C(=C\c2ccc(Br)o2)Cc2ccccc21	73	n	n	n	n	n
